# In the library only some 2.2% were active in any assay of this set; here they are far more common.
# GRK2 inh – compounds blocking aptamer binding on GRK2 – biochemical, human GRK2, bead flow cytometry, HTS, primary screen; Beta-adrenergic receptor kinase 1 (Homo sapiens), P25098; FAM-aptamer displacement from GRK2; inhibition of aptamer binding, % at 10 µM; actives 0.59% (n = 330,000); AID 488847, 2010;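 active = inhibition of aptamer binding above 40%, roughly 3 SD of noise, on plates passing a quality check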;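 also: median bead fluorescence of bound FAM aptamer so fluorescent compounds give negative values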
# SUMO1-SIM PPI – modulators of SUMO1 protein-protein interactions, primary screen, biochemical, uHTS. Small ubiquitin-related modifier 1 (Homo sapiens), P63165. SUMO1 binding to a labelled peptide, TR-FRET, 1 h. inhibition, % at 20 µM. actives 0.33% (n = 360,000). AID 602429, 2012; in the data active = inhibition above about 37%
# Target sequence (P63165 whole entry, looked up): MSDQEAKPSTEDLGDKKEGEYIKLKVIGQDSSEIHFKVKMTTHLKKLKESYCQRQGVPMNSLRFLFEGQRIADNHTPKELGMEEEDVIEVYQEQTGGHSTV
# DNMT1 block – human DNMT1 methyltransferase inhibitors, primary screen, biochemical, molecular beacon, fluorescence, HinP1I cleavage, uHTS. actives 0.83% (n = 360,000). DNA (cytosine-5)-methyltransferase 1 (Homo sapiens), P26358. inhibition (reported as % activation of signal), % at 10 µM; in the data active = inhibition above about 50%
# STEP inh – STEP phosphatase inhibitors, primary screen, biochemical, fluorescence intensity, uHTS | recombinant STEP, OMFP fluorogenic substrate | inhibition, % at 20 µM | AID 588621, 2011 | Tyrosine-protein phosphatase non-receptor type 5 (Homo sapiens), P54829 | actives 0.25% (n = 360,000);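 active = inhibition at 20 µM, scaled per plate between control wells, above about 37%, limit read from the data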;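 also: 0% = DMSO with enzyme and substrate and 100% = substrate only without enzyme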
#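 Also added – OMFP at 25 µM · Test system – STEP tyrosine phosphatase · Technique – FITC-channel fluorescence of OMFP product · Schedule – 20 min at room temperature, dark · Evaluation – control-normalized % inhibition with plate pattern correction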
# LMPTP block – LMPTP phosphatase inhibitors, primary screen, biochemical, fluorescence intensity, uHTS; Low molecular weight phosphotyrosine protein phosphatase (Homo sapiens), P24666; recombinant LMPTP-A, OMFP fluorogenic substrate; inhibition, % at 20 µM; actives 0.22% (n = 360,000); AID 651560, 2012;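 active = compounds that cut the enzyme signal by at least half of the control window in the single-dose screen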;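 also: plate controls were DMSO wells with enzyme plus substrate for no effect and substrate without enzyme for full effect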
# Target sequence (P24666 whole entry, looked up): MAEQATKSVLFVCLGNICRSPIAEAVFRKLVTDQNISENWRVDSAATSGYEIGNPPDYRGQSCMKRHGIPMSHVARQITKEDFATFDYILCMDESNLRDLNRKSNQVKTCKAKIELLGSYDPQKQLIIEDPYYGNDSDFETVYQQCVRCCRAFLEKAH
#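 test system = LMPTP-A | amount = 0.625 nM LMPTP-A final | reagent = fluorogenic phosphatase substrate OMFP at 400 µM final | incubation = 50 min at room temperature | benchmarks = no-enzyme low control, uninhibited high control | medium = Bis-Tris pH 6.0, DTT, detergent | signal = fluorescence intensity of OMFP turnover product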
# Scp-1 inhibitor – Scp-1 phosphatase inhibitors, primary screen, biochemical, colorimetric, uHTS | Carboxy-terminal domain RNA polymerase II polypeptide A small phosphatase 1 (Homo … | Recombinant Scp1, phosphopeptide, malachite green phosphate absorbance | inhibition, % at 20 µM | actives 0.88% (n = 340,000);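 active = inhibition above about 50% at 20 µM, limit read from the data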;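 also: plate controls were DMSO wells with enzyme for no effect and wells lacking enzyme for full effect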
# Target sequence (Q9GZU7 76-261 limits assumed): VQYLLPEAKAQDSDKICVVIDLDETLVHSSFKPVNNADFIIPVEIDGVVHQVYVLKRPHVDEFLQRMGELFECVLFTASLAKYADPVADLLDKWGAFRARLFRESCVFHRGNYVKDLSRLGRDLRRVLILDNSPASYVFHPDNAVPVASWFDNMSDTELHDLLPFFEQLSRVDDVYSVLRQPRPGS
#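 Test system: SCP-1 phosphatase catalytic domain, residues 76-261 | Compound dosing: One concentration, 20 µM, with 1.0% DMSO | Schedule: 45 min room-temperature reaction, 5 min colour, 30 min stabiliser | Detection: Absorbance at 630 nm | Read-out basis: % inhibition of SCP-1 phosphate liberation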
# Active calls of the source: *; nt = no result shown.
SMILES,GRK2 inh,SUMO1-SIM PPI,DNMT1 block,STEP inh,LMPTP block,Scp-1 inhibitor
ClC1=CN(C2=NCCC2)CC1,nt,-19.5,-12.7,-0.5,8.9,nt
O=C(NCC1CCCO1)C(c1ccncc1)N(Cc1cccs1)C(=O)Cn1nnc(-c2ccc(F)cc2)n1 (stereo unspecified),0.0,-0.9,-11.7,0.8,-0.3,-5.0
Cc1ccc(S(=O)(=O)N(C)C[C@H]2Oc3ncc(Br)cc3C(=O)N([C@H](C)CO)C[C@@H]2C)cc1,nt,6.1,2.9,-1.0,-1.4,nt
COc1cc2c(cc1OC)C(=O)C(Br)CC2 (stereo unspecified),nt,111.4*,83.0*,3.8,6.4,nt
CC(C)[C@H](NC(=O)OCc1ccccc1)C(=O)OCC(=O)NCc1ccco1,nt,1.9,18.8,-1.0,-1.0,58.8*
O=C(Nc1ccc(-c2nnn(CC(=O)N3CCN(C(=O)c4ccco4)CC3)n2)cc1)c1ccccc1F,2.0,nt,nt,nt,nt,nt
O=C(c1cccc(F)c1)N1CCc2ccccc21,4.0,4.0,-7.1,0.2,-0.5,-8.0
COc1cc(/C=C2\SC(=Nc3ccc(Cl)c(C(=O)O)c3)NC2=O)c(Br)c(Br)c1O,5.0,-21.4,27.0,26.7,-22.8,53.1*
Cc1ccccc1-c1cc2nc(NCc3ccccc3F)n(C)c(=O)c2s1,nt,-0.6,-4.1,0.6,2.9,nt
COc1cccc(Cn2c(N)c(C#N)c3nc4ccccc4nc32)c1OC,3.0,39.7*,39.8,1.8,9.5,6.0
COc1cc(OC)c(C2C(C#N)=C(N)OC3=C2C(=O)CC(C)(C)C3)cc1OC (stereo unspecified),2.0,-0.8,-2.9,2.4,-0.5,0.8
CCCCN1C=C(C(=O)OC)C(c2ccccc2Cl)C(C(=O)OC)=C1,2.0,45.7*,1.1,1.2,0.0,-10.3
O=C(O)CCN1C(=O)/C(=C2\C(=O)N(Cc3ccccc3Cl)c3ccccc32)SC1=S,7.0,29.9,88.9*,98.5*,80.4*,nt
CC1(c2nnnn2Cc2ccccc2)CCC(=O)N1c1ccc(N2CCOCC2)cc1 (stereo unspecified),nt,-2.1,nt,nt,0.5,nt
Cc1noc(C)c1-c1ccc(C(=O)NCCC(F)(F)F)c2occc12,nt,2.1,2.9,0.7,1.2,nt
COc1cccc2sc(Nc3nc(-c4cc5ccccc5oc4=O)cs3)nc12,0.0,61.2*,-2.4,3.6,12.0,10.6
N#Cc1c(NC(=O)CSc2nnc(-c3ccccc3)o2)sc2c1CCCC2,2.0,-0.3,2.7,-0.8,76.8*,2.9
COc1ccc2sc3cccc(NCCN(C)C)c3c(=O)c2c1,nt,-45.0,55.5*,3.2,1.1,nt
O=c1c2c3nc4ccccc4nc3n(/N=C/c3ccco3)c2ncn1CCC1=CCCCC1,0.0,-5.3,3.5,-4.9,-1.1,88.0*
COc1ccc(-c2nc(-c3ccccn3)ncc2S(C)(=O)=O)cc1,1.0,-2.5,-1.1,1.8,-0.8,-6.9
COc1ccc(-c2cc(CNc3nc(NCc4ccccc4OC)nc4ccsc34)on2)cc1,nt,4.3,-26.8,15.6,13.5,nt
Cc1ccc(-c2nnc(NC3CCCC3)s2)cc1,0.0,0.2,-0.9,1.2,1.5,-7.3
C[C@H](CO)N1C[C@H](C)[C@@H](CN(C)S(=O)(=O)c2ccc3c(c2)OCCCO3)OCc2cn(nn2)CCCC1=O,nt,6.2,1.3,-0.5,-1.7,nt
COC(=O)[C@@]12C[C@@H](CC(=O)N3CCCC3)C(=O)N(Cc3ccco3)C1=CCC(C)(C)C2,nt,4.3,nt,nt,-1.7,nt
O=C(Cn1cc(C(=O)c2cccs2)c2ccccc21)NCC1CCCO1 (stereo unspecified),0.0,2.2,-0.2,-8.9,-1.3,-7.2
SMILES,GRK2 inh,SUMO1-SIM PPI,DNMT1 block,STEP inh,LMPTP block,Scp-1 inhibitor
CCc1nc2c(OCc3c(C)noc3C)cccn2c1N(C=O)Cc1ccc(OC)cc1,nt,-1.2,-1.2,13.0,-1.2,nt
C=CCc1cccc2cc(C(=O)Nc3ccc(S(=O)(=O)Nc4nnc(CC)s4)cc3)c(=O)oc12,0.0,5.1,7.7,90.6*,1.0,100.6*
COc1ccc(CN2C[C@@H](CO)O[C@@H](n3cnc4c(N(C)C)ncnc43)C2)cc1,nt,5.6,3.0,1.2,-0.9,nt
CC(C)N1CC2(CC(c3ccccc3C(F)(F)F)=NO2)CN1C(=O)c1ccco1 (stereo unspecified),nt,2.3,-1.4,-0.5,-1.3,nt
CCCCCN(C(=O)CCC(=O)OCc1ccccc1C(F)(F)F)c1c(N)n(CCCC)c(=O)[nH]c1=O,47.0*,5.2,-3.9,-1.3,-4.0,-6.7
Cc1cc(=O)oc2cc(NC(=O)c3cccc(S(C)(=O)=O)c3)ccc12,2.0,7.7,-9.1,2.6,0.3,6.6
Cc1c(-c2ccccc2)c(-c2ccc(OCCN(C)C)cc2)n2ccccc12,nt,-42.4,-3.6,-1.9,80.2*,-4.7
Cc1cc(O)c2c(c1O)C(=O)[C@]13C(=C2O)C(=O)[C@@H]2[C@@H](O)[C@H]1[C@@H]1[C@H](O)[C@H]3C(=O)C3=C(O)c4c(O)cc(C)c(O)c4C(=O)[C@]312,72.0*,102.9*,95.4*,42.7*,88.0*,58.2*
O=C(/C=C/c1cc[n+](CC(=O)c2ccc3cccc4c3c2CC4)cc1)c1ccc2cccc3c2c1CC3,94.0*,131.6*,102.3*,19.2,54.4*,17.4
Nc1ccc(C(=O)N/N=C\c2cc(N=Nc3cccc4ccccc34)ccc2O)cc1,0.0,65.2*,43.8,10.1,3.9,37.7
O=C1C(=Cc2ccco2)CCC1=Cc1ccco1,nt,121.2*,34.4,97.2*,64.3*,80.1*
COc1ccccc1Cc1c(C2CCCCC2)nc2cc(C)c(Br)c(C)n12,nt,0.8,nt,nt,2.6,nt
Cc1cccc2cc(-c3nc4ccc(C(=O)O)cc4[nH]3)c(=O)oc12,2.0,-4.3,-0.1,18.0,3.6,58.5*
O=C(CSc1nc2ccccc2n1CCc1ccccc1)c1ccc(O)c(O)c1,nt,73.0*,97.1*,82.8*,78.9*,69.0*
COc1cc(/C=C(\C#N)C(=O)NC(C)C)ccc1OCc1ccc(C(=O)O)cc1,1.0,-5.3,2.5,-1.0,-2.6,6.0
CC(=O)Nc1ccc(S(=O)(=O)Nc2nc3ccccc3nc2Nc2cccc(O)c2)cc1,0.0,-5.2,-3.5,-4.4,0.3,-11.7
CC(C)(C)[C@H](N)C(=O)N[C@H]1CCC2C3CC=C4C[C@@H](O)CC[C@]4(C)C3CC[C@@]21C (stereo partly specified),1.0,40.9*,-31.3,1.4,-1.5,-0.3
O=C(Nc1cccc(S(=O)(=O)N2CCCC2)c1)[C@H]1C[C@H](O)[C@@H](CO)O1,nt,3.2,0.1,-2.7,-1.3,nt
O=C(O)C1Nc2c(C(F)(F)F)ccc(Cl)c2C2C=CCC12 (stereo unspecified),0.0,-1.8,7.3,3.1,-1.0,2.0

# Bioassay records as filed in PubChem BioAssay.
